Data on one compound can be found in ChEMBL document CHEMBL2203081 (Bioorg Med Chem Lett, 2012).

Active and inactive are the calls of the source. The calls are words filed in the database; no cut-off is given here.

Assay [1] deals with Serine/threonine-protein kinase RIO2 (Homo sapiens) (UniProt Q9BVS4). Put plainly: Inhibition of RIOK2 assessed as residual activity at 10 uM relative to control.
Assay [2] concerns the target Focal adhesion kinase 1 (Homo sapiens) (UniProt Q05397). Kind of assay: Inhibition of FAK assessed as residual activity at 10 uM relative to control.
For assay [3], the system named is Epidermal growth factor receptor (Homo sapiens), P00533 [T790M]. Kind of assay: Inhibition of EGFR T790M mutant assessed as residual activity at 10 uM relative to control. It counts as protein assay. In a few lines:
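Competition kinase-binding assay (KINOMEscan) across a non-redundant panel of 329 kinases beyond the radiometric panel; residual binding expressed relative to control.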

For assay [4], the target named is Serine/threonine-protein kinase 24 (Homo sapiens) (UniProt Q9Y6E0). Put plainly: Inhibition of MST3 assessed as residual activity at 1 uM.
In assay [5] the test system is Mus musculus. Put plainly: Inhibition of LRRK2 in mouse assessed as inhibition of Ser910 autophosphorylation in brain at 100 mg/kg, ip by immunoblot method. In kind it is functional, organism-based. Details: dose 100 mg/kg. (In general: Immunoblotting shows a protein as a band on a membrane.)
Assay [6] concerns the target Mitogen-activated protein kinase 4 (Homo sapiens) (UniProt P31152). Kind of assay: Inhibition of ERK4 assessed as residual activity at 10 uM relative to control.
Assay [7] addresses Mitogen-activated protein kinase kinase kinase 4 (Homo sapiens) (UniProt Q9Y6R4). Put plainly: Inhibition of MAP3K4 assessed as residual activity at 10 uM relative to control.
For assay [8], the target named is MAP kinase-activated protein kinase 5 (Homo sapiens) (UniProt Q8IW41). Put plainly: Inhibition of PRAK assessed as residual activity at 10 uM.
For assay [9], the target named is Receptor-type tyrosine-protein kinase FLT3 (Homo sapiens) (UniProt P36888). Put plainly: Inhibition of FLT3 assessed as residual activity at 10 uM relative to control.
Receptor-type tyrosine-protein kinase FLT3 (Homo sapiens), sequence (P36888 whole entry): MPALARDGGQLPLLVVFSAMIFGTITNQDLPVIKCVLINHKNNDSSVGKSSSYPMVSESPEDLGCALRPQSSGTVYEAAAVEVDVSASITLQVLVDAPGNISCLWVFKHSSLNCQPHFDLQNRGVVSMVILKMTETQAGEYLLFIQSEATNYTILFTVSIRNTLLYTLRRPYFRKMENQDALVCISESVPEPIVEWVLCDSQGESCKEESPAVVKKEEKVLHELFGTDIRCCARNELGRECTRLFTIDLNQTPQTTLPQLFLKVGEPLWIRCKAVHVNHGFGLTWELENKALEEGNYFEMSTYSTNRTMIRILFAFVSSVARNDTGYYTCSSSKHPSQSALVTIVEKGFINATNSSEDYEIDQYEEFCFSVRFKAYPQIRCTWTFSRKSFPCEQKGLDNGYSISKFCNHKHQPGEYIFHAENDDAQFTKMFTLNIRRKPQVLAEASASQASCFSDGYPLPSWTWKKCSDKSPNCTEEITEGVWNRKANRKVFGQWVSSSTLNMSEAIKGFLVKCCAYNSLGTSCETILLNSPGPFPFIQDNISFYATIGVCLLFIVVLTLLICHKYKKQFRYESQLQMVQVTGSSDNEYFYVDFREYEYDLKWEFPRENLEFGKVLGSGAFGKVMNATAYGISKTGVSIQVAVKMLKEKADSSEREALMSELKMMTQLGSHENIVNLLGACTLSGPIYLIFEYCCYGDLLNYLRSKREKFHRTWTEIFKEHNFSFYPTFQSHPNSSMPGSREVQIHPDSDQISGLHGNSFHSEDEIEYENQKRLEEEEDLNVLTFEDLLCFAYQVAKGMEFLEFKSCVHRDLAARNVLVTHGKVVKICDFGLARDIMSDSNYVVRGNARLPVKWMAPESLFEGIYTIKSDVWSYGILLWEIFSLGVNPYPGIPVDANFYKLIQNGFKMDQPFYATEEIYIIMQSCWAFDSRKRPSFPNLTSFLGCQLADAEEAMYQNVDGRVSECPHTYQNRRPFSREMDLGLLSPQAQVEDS
Assay [10] addresses Glycogen synthase kinase-3 beta (Homo sapiens) (UniProt P49841). Kind of assay: Inhibition of GSK3b assessed as residual activity at 1 uM. In a few lines:
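Radioactivity-based enzymatic activity assay of the named kinase, run as part of a 131-kinase specificity panel at the National Centre for Protein Kinase Profiling (Dundee). Residual activity was read at the stated single inhibitor concentration.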

For assay [11], the target named is Dual serine/threonine and tyrosine protein kinase (Homo sapiens) (UniProt Q6XUX3). Kind of assay: Inhibition of RIPK5 assessed as residual activity at 10 uM relative to control.
The target of assay [12] is T1, Ephrin type-B receptor 3 (Homo sapiens) (UniProt P54753).
T1 sequence (whole entry): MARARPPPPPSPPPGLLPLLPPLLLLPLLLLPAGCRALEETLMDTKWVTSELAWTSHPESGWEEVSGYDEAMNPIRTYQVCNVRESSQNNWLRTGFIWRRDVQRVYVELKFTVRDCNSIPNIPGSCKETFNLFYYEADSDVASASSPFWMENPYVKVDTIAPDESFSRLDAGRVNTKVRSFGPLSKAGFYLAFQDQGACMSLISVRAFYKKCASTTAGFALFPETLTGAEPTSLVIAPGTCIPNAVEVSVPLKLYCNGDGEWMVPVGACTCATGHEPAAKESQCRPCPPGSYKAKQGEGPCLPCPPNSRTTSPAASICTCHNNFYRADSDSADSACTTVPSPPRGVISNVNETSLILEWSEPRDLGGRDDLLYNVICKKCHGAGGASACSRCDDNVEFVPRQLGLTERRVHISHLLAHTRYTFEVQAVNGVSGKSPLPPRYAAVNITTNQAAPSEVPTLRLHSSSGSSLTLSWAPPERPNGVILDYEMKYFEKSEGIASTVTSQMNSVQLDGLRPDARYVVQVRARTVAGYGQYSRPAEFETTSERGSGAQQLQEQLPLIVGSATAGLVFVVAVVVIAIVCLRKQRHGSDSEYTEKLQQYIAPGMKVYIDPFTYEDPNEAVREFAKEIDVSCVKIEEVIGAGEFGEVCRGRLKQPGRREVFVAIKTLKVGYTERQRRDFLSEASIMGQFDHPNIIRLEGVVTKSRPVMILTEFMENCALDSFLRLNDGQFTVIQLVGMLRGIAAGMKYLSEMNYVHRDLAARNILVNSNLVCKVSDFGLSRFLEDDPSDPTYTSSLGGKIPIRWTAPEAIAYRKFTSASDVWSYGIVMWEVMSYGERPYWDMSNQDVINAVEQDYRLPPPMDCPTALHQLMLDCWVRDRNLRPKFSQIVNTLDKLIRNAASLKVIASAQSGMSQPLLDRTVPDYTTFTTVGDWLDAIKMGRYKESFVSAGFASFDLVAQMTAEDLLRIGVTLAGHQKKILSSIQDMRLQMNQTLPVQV
Put plainly: Inhibition of EPH-B3 assessed as residual activity at 1 uM. In a few lines: (§1)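 Standard radioactivity-based enzymatic kinase assays on a 131-kinase panel run by the Dundee profiling service; residual kinase activity recorded.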

The target in assay [13] is T1, Ephrin type-B receptor 3 (Homo sapiens). Put plainly: Inhibition of EPH-B3 assessed as residual activity at 10 uM. In a few lines:
as §1

The target of assay [14] is T2, Mitogen-activated protein kinase kinase kinase 7 (Homo sapiens) (UniProt O43318).
T2 sequence (whole entry): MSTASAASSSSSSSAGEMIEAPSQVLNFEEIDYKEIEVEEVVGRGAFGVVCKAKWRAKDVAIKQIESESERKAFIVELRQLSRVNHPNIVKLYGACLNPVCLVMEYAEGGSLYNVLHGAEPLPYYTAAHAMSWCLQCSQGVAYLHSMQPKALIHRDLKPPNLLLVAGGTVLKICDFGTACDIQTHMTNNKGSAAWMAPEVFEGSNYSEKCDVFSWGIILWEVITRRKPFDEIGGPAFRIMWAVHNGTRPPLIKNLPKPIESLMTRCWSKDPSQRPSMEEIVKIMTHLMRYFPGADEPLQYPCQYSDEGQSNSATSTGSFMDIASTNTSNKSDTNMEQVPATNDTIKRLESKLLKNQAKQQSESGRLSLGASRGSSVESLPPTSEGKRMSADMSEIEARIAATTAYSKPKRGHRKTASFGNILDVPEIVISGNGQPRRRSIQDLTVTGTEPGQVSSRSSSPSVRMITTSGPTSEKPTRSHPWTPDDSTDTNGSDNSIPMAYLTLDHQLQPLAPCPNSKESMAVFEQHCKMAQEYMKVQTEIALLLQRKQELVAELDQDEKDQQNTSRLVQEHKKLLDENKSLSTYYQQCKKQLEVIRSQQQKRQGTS
Put plainly: Inhibition of TAK1 assessed as residual activity at 10 uM relative to control.

The target in assay [15] is Leucine-rich repeat serine/threonine-protein kinase 2 (Mus musculus) (UniProt Q5S006). Put plainly: Inhibition of LRRK2 in Swiss mouse 3T3 cells assessed as inhibition of Ser910 autophosphorylation after 90 mins by immunoblot method. It counts as cell-based. The note with it: NIH3T3.
Leucine-rich repeat serine/threonine-protein kinase 2 (Mus musculus), sequence (Q5S006 whole entry): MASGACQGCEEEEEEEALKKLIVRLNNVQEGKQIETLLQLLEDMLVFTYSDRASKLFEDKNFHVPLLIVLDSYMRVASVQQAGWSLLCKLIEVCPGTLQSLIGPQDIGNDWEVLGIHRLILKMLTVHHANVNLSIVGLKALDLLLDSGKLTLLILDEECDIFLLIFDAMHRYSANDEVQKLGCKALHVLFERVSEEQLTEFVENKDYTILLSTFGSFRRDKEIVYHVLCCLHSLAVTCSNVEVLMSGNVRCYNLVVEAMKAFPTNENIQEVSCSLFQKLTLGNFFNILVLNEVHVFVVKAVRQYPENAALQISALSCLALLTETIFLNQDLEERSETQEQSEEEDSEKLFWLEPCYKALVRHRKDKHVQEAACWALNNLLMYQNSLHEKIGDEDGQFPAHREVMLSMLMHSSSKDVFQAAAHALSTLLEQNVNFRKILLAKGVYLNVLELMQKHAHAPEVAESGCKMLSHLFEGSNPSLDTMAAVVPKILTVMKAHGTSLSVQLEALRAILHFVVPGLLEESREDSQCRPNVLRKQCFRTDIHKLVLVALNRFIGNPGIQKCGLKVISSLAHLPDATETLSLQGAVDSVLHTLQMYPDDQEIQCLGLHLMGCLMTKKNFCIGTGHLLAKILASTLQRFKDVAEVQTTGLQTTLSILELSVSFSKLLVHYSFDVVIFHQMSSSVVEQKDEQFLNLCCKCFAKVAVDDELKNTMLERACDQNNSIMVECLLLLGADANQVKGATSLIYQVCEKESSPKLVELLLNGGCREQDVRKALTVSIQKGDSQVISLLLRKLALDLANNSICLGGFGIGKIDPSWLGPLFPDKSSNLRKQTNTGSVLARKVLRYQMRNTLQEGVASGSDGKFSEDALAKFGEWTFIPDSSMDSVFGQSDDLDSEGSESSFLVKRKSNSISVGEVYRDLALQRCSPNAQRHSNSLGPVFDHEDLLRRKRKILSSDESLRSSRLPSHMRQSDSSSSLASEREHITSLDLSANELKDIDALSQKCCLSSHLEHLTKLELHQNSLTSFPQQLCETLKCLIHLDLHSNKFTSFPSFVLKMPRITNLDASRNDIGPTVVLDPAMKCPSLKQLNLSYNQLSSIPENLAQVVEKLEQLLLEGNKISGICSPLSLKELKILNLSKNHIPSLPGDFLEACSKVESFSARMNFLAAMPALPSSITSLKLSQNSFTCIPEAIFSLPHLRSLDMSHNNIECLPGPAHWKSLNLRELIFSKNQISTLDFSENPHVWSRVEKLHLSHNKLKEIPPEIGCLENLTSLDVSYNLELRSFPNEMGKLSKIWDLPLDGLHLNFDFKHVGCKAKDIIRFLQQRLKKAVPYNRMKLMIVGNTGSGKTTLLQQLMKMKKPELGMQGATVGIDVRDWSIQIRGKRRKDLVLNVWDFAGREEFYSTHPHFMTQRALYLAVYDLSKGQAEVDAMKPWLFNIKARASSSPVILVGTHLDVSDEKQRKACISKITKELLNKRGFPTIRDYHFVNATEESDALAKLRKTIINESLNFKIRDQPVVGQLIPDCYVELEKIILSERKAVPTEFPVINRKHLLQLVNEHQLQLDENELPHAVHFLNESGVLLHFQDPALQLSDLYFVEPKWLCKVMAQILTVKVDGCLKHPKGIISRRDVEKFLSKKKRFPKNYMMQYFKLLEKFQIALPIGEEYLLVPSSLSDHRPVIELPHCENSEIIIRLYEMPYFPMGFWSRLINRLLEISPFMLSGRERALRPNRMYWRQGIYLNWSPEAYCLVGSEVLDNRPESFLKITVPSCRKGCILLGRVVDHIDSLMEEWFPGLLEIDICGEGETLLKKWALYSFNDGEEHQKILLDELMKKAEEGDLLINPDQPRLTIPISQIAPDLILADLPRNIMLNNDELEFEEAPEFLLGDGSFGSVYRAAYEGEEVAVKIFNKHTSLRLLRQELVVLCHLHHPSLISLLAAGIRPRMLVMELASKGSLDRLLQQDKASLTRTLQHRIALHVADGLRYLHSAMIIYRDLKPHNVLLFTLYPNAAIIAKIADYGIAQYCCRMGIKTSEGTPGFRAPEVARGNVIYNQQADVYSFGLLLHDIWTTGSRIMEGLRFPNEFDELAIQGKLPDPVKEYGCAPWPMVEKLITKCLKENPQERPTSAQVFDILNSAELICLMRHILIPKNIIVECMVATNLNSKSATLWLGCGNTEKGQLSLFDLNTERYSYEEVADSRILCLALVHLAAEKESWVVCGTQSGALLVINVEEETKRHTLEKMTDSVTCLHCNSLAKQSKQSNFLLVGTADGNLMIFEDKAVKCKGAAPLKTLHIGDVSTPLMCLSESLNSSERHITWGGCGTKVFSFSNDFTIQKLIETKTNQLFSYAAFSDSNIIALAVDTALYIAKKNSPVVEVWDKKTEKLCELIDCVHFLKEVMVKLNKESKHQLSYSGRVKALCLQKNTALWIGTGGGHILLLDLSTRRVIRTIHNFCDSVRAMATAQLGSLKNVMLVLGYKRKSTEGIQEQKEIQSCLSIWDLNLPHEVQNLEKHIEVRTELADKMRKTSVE
The target in assay [16] is Serine/threonine-protein kinase SBK1 (Homo sapiens) (UniProt Q52WX2). Kind of assay: Inhibition of SBK1 assessed as residual activity at 10 uM relative to control.
Serine/threonine-protein kinase SBK1 (Homo sapiens), sequence (Q52WX2 whole entry): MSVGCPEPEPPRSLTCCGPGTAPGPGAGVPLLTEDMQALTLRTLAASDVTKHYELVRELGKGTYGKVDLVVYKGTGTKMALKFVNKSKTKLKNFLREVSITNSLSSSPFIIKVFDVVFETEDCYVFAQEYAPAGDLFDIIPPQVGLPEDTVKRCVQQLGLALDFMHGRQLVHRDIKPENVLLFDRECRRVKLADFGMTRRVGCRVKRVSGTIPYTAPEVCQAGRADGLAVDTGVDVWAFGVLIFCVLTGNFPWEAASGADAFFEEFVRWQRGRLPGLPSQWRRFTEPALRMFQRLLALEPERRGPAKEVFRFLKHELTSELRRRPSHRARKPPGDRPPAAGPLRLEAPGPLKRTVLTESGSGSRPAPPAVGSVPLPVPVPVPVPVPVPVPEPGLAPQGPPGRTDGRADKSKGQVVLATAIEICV
The target of assay [17] is Cyclin-dependent kinase 18 (Homo sapiens) (UniProt Q07002). Kind of assay: Inhibition of PCTK3 assessed as residual activity at 10 uM relative to control.
Assay [18] has as its target Cyclin-dependent kinase 14 (Homo sapiens) (UniProt O94921). Kind of assay: Inhibition of PFTK1 assessed as residual activity at 10 uM relative to control.

Glycogen synthase kinase-3 beta (Homo sapiens), sequence (P49841 whole entry, looked up): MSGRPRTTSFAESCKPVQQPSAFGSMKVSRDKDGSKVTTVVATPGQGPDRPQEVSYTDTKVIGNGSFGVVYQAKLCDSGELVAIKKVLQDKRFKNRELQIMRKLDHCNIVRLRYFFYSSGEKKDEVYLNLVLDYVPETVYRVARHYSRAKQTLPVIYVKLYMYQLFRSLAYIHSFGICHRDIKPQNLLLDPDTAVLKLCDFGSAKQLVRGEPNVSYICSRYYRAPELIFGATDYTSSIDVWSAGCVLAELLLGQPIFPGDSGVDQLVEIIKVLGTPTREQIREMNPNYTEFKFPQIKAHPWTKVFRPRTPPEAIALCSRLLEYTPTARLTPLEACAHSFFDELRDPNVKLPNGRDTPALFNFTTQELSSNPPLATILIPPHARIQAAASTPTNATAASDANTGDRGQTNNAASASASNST
Mitogen-activated protein kinase 4 (Homo sapiens), sequence (P31152 whole entry): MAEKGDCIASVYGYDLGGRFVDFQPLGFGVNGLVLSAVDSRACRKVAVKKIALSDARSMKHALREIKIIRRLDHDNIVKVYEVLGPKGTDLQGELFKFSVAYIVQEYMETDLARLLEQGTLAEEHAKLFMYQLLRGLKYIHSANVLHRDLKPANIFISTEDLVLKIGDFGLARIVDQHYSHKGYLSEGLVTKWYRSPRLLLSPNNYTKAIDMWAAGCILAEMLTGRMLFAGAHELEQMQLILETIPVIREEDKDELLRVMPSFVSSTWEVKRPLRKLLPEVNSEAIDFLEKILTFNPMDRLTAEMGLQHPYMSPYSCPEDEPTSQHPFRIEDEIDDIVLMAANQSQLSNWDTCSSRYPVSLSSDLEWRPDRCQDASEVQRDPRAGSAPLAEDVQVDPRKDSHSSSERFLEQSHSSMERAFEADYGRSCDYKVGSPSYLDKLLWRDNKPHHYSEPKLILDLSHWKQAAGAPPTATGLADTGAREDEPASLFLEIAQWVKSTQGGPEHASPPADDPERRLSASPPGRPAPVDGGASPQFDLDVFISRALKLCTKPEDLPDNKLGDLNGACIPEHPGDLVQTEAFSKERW

Regarding `O=C(Nc1cccnc1)c1cc(-c2ccnc(F)c2)ccc1OCc1ccccc1`, the Activity in assay [1] worked out at 41%; in assay [2], 63%; in assay [3], 40%; in assay [4] it was 101%; in [6], 59%; in [7], 80%. The Activity in assay [8] came to 114%; in assay [9], 66%; in assay [10], 119%; in assay [11], 69%; in assay [12] it was 121%; in [13], 113%. Further, the Activity in [14] came to 59%; in assay [16], 46%; in assay [17], 58%; in assay [18] it was 80%. In addition, in assay [5], the inhibition result is “inactive”. The inhibition result in assay [15] is “Dose-dependent effect”.
